Assay [1] deals with Aldo-keto reductase family 1 member B1 (Rattus norvegicus, UniProt P07943). The experiment in a line: Inhibition of rat lens ALR2. It counts as tissue-based, Lens of camera-type eye. The method in brief:
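Partially purified rat lens enzyme (water homogenate, supernatant after 40% ammonium sulfate). NADPH consumption read at 340 nm with D,L-glyceraldehyde as substrate at 30 °C. Compounds dissolved in 10% aqueous NaHCO3 and tested at five concentrations. IC50 from least-squares fit of the linear part of the log dose–response curve; triplicate.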

Assay [2] can be described thus: Inhibition of rat kidney ALR1. The method in brief:
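Enzyme partially purified from Fischer-344 rat kidney by ammonium sulfate fractionation (40/50/75%) and DEAE treatment, with no detectable ALR2 activity. NADPH consumption followed at 340 nm with D-glucuronate substrate at 37 °C. Compounds in 10% aqueous NaHCO3, five concentrations. IC50 from least-squares fit of the linear part of the log dose–response; triplicate.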

The next assay is filed under the species Rattus norvegicus. The experiment in a line: Selectivity index, ratio of IC50 for rat kidney ALR1 to IC50 for rat lens ALR2. Format: tissue-based. The following applies: Lens of camera-type eye. The essentials:
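Ratio of IC50 values: rat kidney enzyme assayed with D-glucuronate at 37 °C, rat lens enzyme with D,L-glyceraldehyde at 30 °C. Both read as NADPH consumption at 340 nm, five compound concentrations, IC50 from the linear part of the log dose–response curve, triplicate.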

Assay [3] is described as follows: Inhibition of glucose-induced sorbitol accumulation in rat lens at 100 uM (Rbv = 643.5+/-133 nmol/g). Format: functional, Lens of camera-type eye.
Assay [4] in a line: Antioxidant activity assessed as inhibition of AAPH-induced lipid peroxidation of DOPC liposomes. Format: functional. The essentials: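 Unilamellar DOPC liposomes, 0.8 mM final, in 20 mM phosphate buffer pH 7.4, incubated with compound at 10–300 µM and AAPH (10 mM final) at 50 °C for 80 min. Lipids extracted with CHCl3/MeOH 2:1 containing 0.05% BHT. Hydroperoxides read by the thiocyanate method at 500 nm against a cumene hydroperoxide calibration. IC50 from the linear part of the semilog inhibition plot; triplicate.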

Structures are written as SMILES.

Take `COc1ccc(C(=O)c2ccn(-c3cc(F)c(O)c(F)c3)c2)cc1`: the IC50 in assay [1] was 24.9 µM; in assay [2] it was above 100 µM. For the same molecule, the Ratio IC50 in the assay filed under Rattus norvegicus is above 4.

On to `COc1cccc(C(=O)c2ccn(-c3cc(F)c(O)c(F)c3)c2)c1`, for which the IC50 in assay [1] worked out at 9.93 µM; in assay [2], 51.8 µM. The Ratio IC50 in the assay filed under Rattus norvegicus amounted to 5.2.

On to `COc1cccc(C(=O)c2cccn2-c2cc(F)c(O)c(F)c2)c1`, for which the IC50 was 1.18 µM in assay [1] and 23.5 µM in assay [2]. For the same molecule, the Ratio IC50 in the assay listed under Rattus norvegicus turned out to be 19.9.

As to `O=C(c1ccccc1)c1cccn1-c1cc(F)c(O)c(F)c1`, the values for the IC50 in assay [1] and in assay [2] were 1.06 µM and 4.6 µM, respectively. In addition, the Ratio IC50 in the assay listed under Rattus norvegicus came to 4.3.

Regarding `O=C(c1ccccc1)c1ccn(-c2cc(F)c(O)c(F)c2)c1`, the IC50 in assay [2] amounted to 13.4 µM. For the same molecule, the Ratio IC50 in the assay filed under Rattus norvegicus turned out to be 33.8.

With `O=C(c1ccccc1)c1ccn(-c2ccc(F)c(O)c2F)c1`, the concentration for half-maximal inhibition (IC50) turned out to be 1.26 µM in assay [1] and 1.61 µM in assay [2]. The Ratio IC50 in the assay listed under Rattus norvegicus came to 1.3.

Consider `COc1ccc(C(=O)c2cccn2-c2cc(F)c(O)c(F)c2)cc1`, for which the results for the IC50 in assay [1], in assay [2] and in assay [4] were 0.39 µM, 27.8 µM and 35.8 µM, respectively. In assay [3], this molecule yielded an Activity of 203.5 nmol/g. For the same molecule, the Ratio IC50 in the assay listed under Rattus norvegicus is 71.6.

The values are drawn from ChEMBL document CHEMBL1671807, “Structure-activity relations on [1-(3,5-difluoro-4-hydroxyphenyl)-1H-pyrrol-3-yl]phenylmethanone. The effect of methoxy substitution on aldose reductase inhibitory activity and selectivity” (Bioorg Med Chem, 2011).
